Changes are numbered by the printed parent chain.
How the values were obtained:
[1] = test system: human M2 receptor; experiment: Calcium mobilization, selectivity; type: cell-based
Procedure, shortened: (§1)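 Cells were seeded at 15000/well in DMEM with 10% dialyzed FBS, 20 mM HEPES and 1 mM pyruvate, then cultured overnight at 37 °C/5% CO2. M2 and M4 lines were cotransfected with Gqi5. Cells were loaded with 1 μM Fluo-4AM (HBSS, 20 mM HEPES, 2.5 mM probenecid, pH 7.4) for 50 min at 37 °C. ACh was added 140 s after test compound. Calcium signal was expressed as % of the 10 μM ACh maximum.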

[2] = biological target: T1, rat M4 receptor (Rattus norvegicus, UniProt P08485); experiment: [3H]NMS radioligand binding, modulation of ACh affinity; conditions: ACh displacement of [3H]NMS, modulator 300 nM to 10 μM
T1 sequence (P08485 1-478): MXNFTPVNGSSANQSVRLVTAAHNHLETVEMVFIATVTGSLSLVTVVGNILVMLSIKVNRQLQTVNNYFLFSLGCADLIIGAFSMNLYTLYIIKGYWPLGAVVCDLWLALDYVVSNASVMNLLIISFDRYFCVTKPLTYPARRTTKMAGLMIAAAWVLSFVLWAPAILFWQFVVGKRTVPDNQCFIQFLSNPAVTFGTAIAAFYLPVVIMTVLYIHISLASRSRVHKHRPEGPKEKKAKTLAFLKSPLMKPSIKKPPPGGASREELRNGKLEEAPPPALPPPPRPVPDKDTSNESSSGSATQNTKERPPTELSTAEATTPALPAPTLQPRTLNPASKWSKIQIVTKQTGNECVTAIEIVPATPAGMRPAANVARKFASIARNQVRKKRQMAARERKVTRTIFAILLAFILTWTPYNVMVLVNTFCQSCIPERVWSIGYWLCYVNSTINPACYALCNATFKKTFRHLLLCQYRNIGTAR
Procedure, shortened: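 Membranes came from CHO cells expressing rat M4 cotransfected with Gqi5, homogenized in 50 mM Tris-HCl/0.9% NaCl, pH 7.4. Membranes (10 μg/well) were incubated with 300 pM [3H]NMS, fixed modulator (300 nM–10 μM) or vehicle, and ACh (1 nM–1 mM) for 3 h at room temperature with shaking. Buffer was 100 mM NaCl, 10 mM MgCl2, 20 mM HEPES, […], pH 7.4. Nonspecific binding was set with 10 μM atropine. Bound ligand was filtered and counted; n ≥ 2. Cooperativity was fitted with the […].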

[3] = test system: rat M3 receptor; experiment: Calcium mobilization, selectivity; type: cell-based
Procedure, shortened: as §1

[4] = test system: rat M5 receptor; experiment: Calcium mobilization, selectivity; type: cell-based
Procedure, shortened: as §1

[5] = Mouse plasma protein binding; type: in vitro ADME
[6] = biological target: T2, cyno M4 (Macaca fascicularis, UniProt G7PQB4); experiment: Calcium mobilization, potentiation of ACh EC20; type: cell-based, cynomolgus monkey; conditions: maximum response as % of the Emax of ACh
T2 sequence (G7PQB4 1-479): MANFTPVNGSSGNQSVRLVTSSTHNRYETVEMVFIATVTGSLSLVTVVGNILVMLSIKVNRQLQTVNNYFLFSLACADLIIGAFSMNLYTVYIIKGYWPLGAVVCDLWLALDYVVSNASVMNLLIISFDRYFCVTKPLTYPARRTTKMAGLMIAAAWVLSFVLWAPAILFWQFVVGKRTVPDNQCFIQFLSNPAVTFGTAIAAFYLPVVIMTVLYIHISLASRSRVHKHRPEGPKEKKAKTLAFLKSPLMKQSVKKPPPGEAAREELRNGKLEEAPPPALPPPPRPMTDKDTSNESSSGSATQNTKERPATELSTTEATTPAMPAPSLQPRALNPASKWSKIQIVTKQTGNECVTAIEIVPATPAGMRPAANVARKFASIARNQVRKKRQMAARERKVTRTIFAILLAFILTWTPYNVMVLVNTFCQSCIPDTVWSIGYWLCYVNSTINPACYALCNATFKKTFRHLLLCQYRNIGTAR
Procedure, shortened: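 Receptor-expressing cells were plated at 15000 cells/well in DMEM with 10% dialyzed FBS, 20 mM HEPES and 1 mM pyruvate, and grown overnight at 37 °C/5% CO2. Test compound was added, then ACh at EC20 140 s later and at EC80 120 s later. Responses were normalized to 10 μM ACh maximum; ≥3 independent experiments.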

[7] = in vitro; type: in vitro ADME; conditions: rat, plasma
[8] = biological target: T1, rat M4 receptor; type: cell-based; conditions: maximum response as % of the Emax of ACh
[9] = test system: wild-type mice; experiment: Nociceptive response to increasing footshock current intensities; type: in vivo, mouse; conditions: 10 mg/kg IP
Procedure, shortened: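 Mice received vehicle (10% Tween 80 in sterile water, IP) or test compound (10 mg/kg IP) and were placed in conditioning chambers 30 min later. Behavioural responses were scored over rising footshock currents, 0–0.5 mA in 0.05 mA steps. Groups had 6–10 animals. Data: mean ± SEM, one-way ANOVA with Bonferroni test.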

[10] = test system: wild-type mice; experiment: Cue-dependent fear conditioning; type: in vivo, mouse; conditions: 3–30 mg/kg prior to the conditioning session
[11] = test system: rat M1 receptor; experiment: Calcium mobilization, selectivity; type: cell-based
Procedure, shortened: as §1

[12] = biological target: T3, human M4 (Homo sapiens, UniProt P08173); type: cell-based; conditions: maximum response as % of the Emax of ACh
T3 sequence (P08173 1-479): T2 sequence (G7PQB4 1-479) with T23S, M287V, T288A, S327P, K338R

[13] = test system: wild-type mice; experiment: Rotarod; type: in vivo, mouse; conditions: 3–30 mg/kg IP, rotarod 20 rpm
Procedure, shortened: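 Mice received vehicle (10% Tween 80 in sterile water IP) or test compound (3–30 mg/kg IP). Sixty minutes later they were placed on the rotarod and latency to fall was measured. One-way ANOVA with Dunnett's test.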

Cc1nnc2sc(C(=O)NCc3ccc(S(=O)(=O)C(F)(F)F)cc3)c(N)c2c1C [VU0467154, 5-amino-3,4-dimethyl-N-(4-((trifluoromethyl)sulfonyl)benzyl)thieno[2,3-c]pyridazine-6-carboxamide]
potentiation of ACh response (calcium response) [1]: lack of a calcium response | increase in M4 affinity for ACh (α) [2]: 14.5 fold | log α (binding cooperativity with ACh) [2]: 1.16 ± 0.06 | potentiation of ACh response (calcium response) [3]: lack of a calcium response | potentiation of ACh response (calcium response) [4]: lack of a calcium response | fraction unbound [5]: 0.022 | %AChmax [6]: 57% | fraction unbound [7]: 0.031 | %AChmax [8]: 68% | footshock threshold to elicit jumping [9]: increased the threshold to elicit jumping | twitching, flinching, and vocalizing responses to increasing foot shock intensities [9]: did not alter | acquisition of cue-dependent fear conditioning [10]: enhanced acquisition of cue-dependent fear conditioning | potentiation of ACh response (calcium response) [11]: lack of a calcium response | %AChmax [12]: 55% | latency to fall [13]: did not alter the latency to fall
